The target in assay [1] is T1, SAMHD1 (Homo sapiens, UniProt Q9Y3Z3). Description: glutaraldehyde protein cross-linking assay of oligomeric state. The settings on record: for D (%), dimer / T (%), tetramer: 500 μM ligand, 600 nM SAMHD1; for effect on oligomeric state: 500 μM analog (dGTPαS 100 μM), 0.6 μM SAMHD1.
Assay [2] concerns the target T1, SAMHD1. Description: malachite green. To be noted: for inhibition at 500 µM: read-out: dNTPase inhibition (%, [I] = 500 μM); for IC50: 50 μM GTP and 50 μM dATP, 11-point dose response. The format is biochemical.
The next assay deals with SAMHD1 A1 site (Homo sapiens, UniProt Q9Y3Z3). Nature of the assay: fluorescence anisotropy competitive binding assay with 5′-FAM-pdGpdGpdG-3′ probe. To be noted: competition with 5′ FAM-pdGpdGpdG-3′ probe.
The target in assay [3] is SAMHD1 binding to ssRNA32 (Homo sapiens, UniProt Q9Y3Z3). Description: fluorescence anisotropy displacement of 5′-FAM-labeled ssRNA32. To be noted: read-out: EC50 ssRNA displacement; 1 μM SAMHD1, 0.5 μM ssRNA32. The essentials: (§1)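 SAMHD1 (1 μM) was preincubated with 0.5 μM 5′-FAM-labelled 32mer ssDNA or ssRNA; the two strands have identical base sequences. […] SD from triplicate experiments.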
(In fluorescence polarisation assays a small probe gives low polarisation when free and higher when bound to something large.)

Assay [4] concerns the target SAMHD1 binding to ssDNA32 (Homo sapiens, UniProt Q9Y3Z3). Nature of the assay: fluorescence anisotropy displacement of 5′-FAM-labeled ssDNA32. To be noted: read-out: EC50 ssDNA displacement; 1 μM SAMHD1, 0.5 μM ssDNA32. The essentials: as §1

Structures are written as SMILES. Where two headings read alike, the source gives them in different places. Where only a bound is given, the exact number is not on record here.

T1 sequence (Q9Y3Z3 whole entry): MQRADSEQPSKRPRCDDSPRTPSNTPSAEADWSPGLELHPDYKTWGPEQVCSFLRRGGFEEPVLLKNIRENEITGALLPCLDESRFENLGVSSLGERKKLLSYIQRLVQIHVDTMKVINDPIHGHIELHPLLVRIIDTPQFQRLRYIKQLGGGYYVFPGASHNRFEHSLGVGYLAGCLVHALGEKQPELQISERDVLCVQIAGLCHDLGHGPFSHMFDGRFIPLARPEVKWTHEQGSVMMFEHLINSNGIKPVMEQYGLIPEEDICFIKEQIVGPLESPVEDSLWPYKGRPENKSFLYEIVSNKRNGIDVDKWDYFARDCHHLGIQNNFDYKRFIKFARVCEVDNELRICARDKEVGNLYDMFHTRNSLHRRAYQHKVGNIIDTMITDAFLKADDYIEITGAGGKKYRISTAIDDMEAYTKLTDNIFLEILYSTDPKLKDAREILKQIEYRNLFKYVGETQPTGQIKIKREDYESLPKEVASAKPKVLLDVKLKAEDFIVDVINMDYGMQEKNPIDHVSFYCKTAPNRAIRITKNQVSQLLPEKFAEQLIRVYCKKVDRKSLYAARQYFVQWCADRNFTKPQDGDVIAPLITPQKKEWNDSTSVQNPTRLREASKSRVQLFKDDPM
Chain of SAMHD1 A1 site (Q9Y3Z3 whole entry): as above
Chain of SAMHD1 binding to ssDNA32 (Q9Y3Z3 whole entry): as above
Chain of SAMHD1 binding to ssRNA32 (Q9Y3Z3 whole entry): as above

For `Nc1nc2c(ncn2COCCO)c(=O)[nH]1` [acyclovir], on SAMHD1 [1], the “D (%), dimer” value came to 78% and the “T (%), tetramer” value worked out at 0%. Further, the inhibition (usually the percentage by which the read-out fell short of the control) at 500 µM at SAMHD1 [2] was determined as 68 ± 31%.
Consider `Nc1nc2c(nc(Br)n2[C@H]2C[C@H](O)[C@@H](CO)O2)c(=O)[nH]1` [Compound 8-bromo-dG, 8-bromo-deoxyguanosine], for which, at SAMHD1 [1], the “D (%), dimer” value is listed as 62% and the “T (%), tetramer” value is 0%. In addition, the Kd (in general, the concentration at which binding is half-saturated) at SAMHD1 A1 site (binding Kd (μM)) is over 1000 µM.
`Nc1nc2c(ncn2[C@@H]2O[C@H](COP(=O)(O)OP(=O)(O)OP(=O)(O)O)[C@@H](O)[C@H]2O)c(=O)[nH]1` [GTP]: on SAMHD1 [1], the “effect on oligomeric state” value was “induced complete dimerization” and the “T (%), tetramer” value is on record as 30%. Moreover, the EC50 – broadly, the concentration giving half of the maximal effect – in assay [3] was determined as 170 ± 32 µM. For the same compound, on SAMHD1 A1 site (read-out: binding Kd), the Kd worked out at 61 ± 11 µM. Further, the EC50 in assay [4] was 89 ± 25 µM.
In the case of `Nc1nc2c(ncn2[C@H]2C[C@H](O)[C@@H](COP(=O)(O)O)O2)c(=O)[nH]1` [dGMP], on SAMHD1 [1], the “D (%), dimer” value is recorded as 91% and the “T (%), tetramer” value worked out at 0%. Also, on SAMHD1 [2], inhibition was half-maximal at 110 ± 47 µM (IC50). The Kd on SAMHD1 A1 site (read-out: binding Kd) is 140 ± 43 µM.
For `Nc1ncnc2c1ncn2[C@H]1C[C@H](O)[C@@H](COP(=O)(O)O)O1` [dAMP], at SAMHD1 [1], the “D (%), dimer” value amounted to 32% and the “T (%), tetramer” value stood at 0%. Further, at SAMHD1 A1 site (read-out: binding Kd), the Kd was over 1000 µM.
Consider `O=C(O)c1cccc(-c2cccc(Br)c2)c1` [Compound 1023, 3′-bromobiphenyl-3-carboxylic acid], for which, on SAMHD1 [1], the “D (%), dimer” value came to 17% and the “T (%), tetramer” value is 0%. The IC50 – broadly, the concentration at which inhibition is half-maximal – against SAMHD1 [2] (IC50 (μM)) stood at 220 ± 150 µM. The same compound gave a Kd at SAMHD1 A1 site (binding Kd (μM)) of over 500 µM.
Regarding `Nc1nc2c([nH]c(=O)n2[C@H]2C[C@H](O)[C@@H](CO)O2)c(=O)[nH]1` [Compound 8-oxo-dG, 8-oxo-deoxyguanosine], on SAMHD1 [1], the “D (%), dimer” value is given as 37% and the “T (%), tetramer” value is 0%. The Kd on SAMHD1 A1 site (binding Kd (μM)) was over 1000 µM.
Turning to `Nc1nc2c(ncn2[C@H]2C[C@H](O)[C@@H](COP(O)(=S)OP(=O)(O)OP(=O)(O)O)O2)c(=O)[nH]1` (some centres unmarked) [dGTPαS], the “effect on oligomeric state” value at SAMHD1 [1] is given as “induced tetramerization”.
For `Nc1nc2c(ncn2[C@H]2C[C@H](O)[C@@H](COP(=O)(O)OP(=O)(O)O)O2)c(=O)[nH]1` [dGDP], at SAMHD1 [1], the “effect on oligomeric state” value is recorded as “induced tetramerization”; the “D (%), dimer” value is 39%; the “T (%), tetramer” value worked out at 56%. Besides, at SAMHD1 A1 site (read-out: binding Kd), the Kd was 130 ± 28 µM.
Take `Nc1nc2c(ncn2[C@H]2C[C@H](OP(=O)(O)O[C@H]3C[C@H](n4cnc5c(N)ncnc54)O[C@@H]3CO)[C@@H](CO)O2)c(=O)[nH]1` [5′-dGpdA-5′]: at SAMHD1 [1], the “D (%), dimer” value is on record as 93% and the “T (%), tetramer” value is 0%. Besides, the Kd at SAMHD1 A1 site (read-out: binding Kd) was found to be 70 ± 13 µM.
For the compound `Nc1nc2c(ncn2[C@H]2C[C@H](O)[C@@H](CO)O2)c(=O)[nH]1` [dG, deoxyguanosine], on SAMHD1 [1], the “D (%), dimer” value worked out at 80% and the “T (%), tetramer” value is 0%. On SAMHD1 [2] (IC50 (μM)), the IC50 was 130 ± 89 µM. Further, the inhibition at 500 µM on SAMHD1 [2] is 65 ± 2.4%. At SAMHD1 A1 site (binding Kd (μM)), the Kd is 79 ± 20 µM.
With `Cn1c[n+]([C@@H]2O[C@H](COP(=O)([O-])OP(=O)(O)OP(=O)(O)O)[C@@H](O)[C@H]2O)c2nc(N)[nH]c(=O)c21` [Compound 7-Me-GTP], on SAMHD1 A1 site (read-out: binding Kd), the Kd is over 1000 µM.
On to `Nc1nc2c(ncn2[C@@H]2O[C@H](COP(=O)(O)OP(=O)(O)O)[C@@H](O)[C@H]2O)c(=O)[nH]1` [GDP], for which, at SAMHD1 [1], the “effect on oligomeric state” value is “can induce dimerization”; the “D (%), dimer” value was determined as 88%; the “T (%), tetramer” value was found to be 0%. The Kd on SAMHD1 A1 site (read-out: binding Kd) turned out to be 210 ± 32 µM.
Take `Nc1nc2c(ncn2[C@@H]2O[C@H](COP(=O)(O)O)[C@@H](O)[C@H]2O)c(=O)[nH]1` [GMP]: on SAMHD1 [1], the “D (%), dimer” value is 87% and the “T (%), tetramer” value was 0%. The Kd on SAMHD1 A1 site (read-out: binding Kd) was 110 ± 41 µM.
Turning to `Nc1nc2c(ncn2[C@@H]2O[C@H](CO)[C@@H](O)[C@H]2O)c(=O)[nH]1` [rG, guanosine], on SAMHD1 [1], the “D (%), dimer” value is given as 64% and the “T (%), tetramer” value came out at 0%. The inhibition at 500 µM at SAMHD1 [2] was 6 ± 8.5%. This compound also yielded a Kd on SAMHD1 A1 site (binding Kd (μM)) of 500 ± 185 µM.

The values above are taken from article PMC10596003 (ACS Chemical Biology, 2023).
